{"source": "ChEMBL document CHEMBL1212705", "about": "“Gene expression signatures and small-molecule compounds link a protein kinase to Plasmodium falciparum motility” (Nat Chem Biol, 2008)", "key": {"[1]": {"tested_on": "Plasmodium falciparum", "experiment": "Binding affinity to Plasmodium falciparum PF11_0191 at 2.5 mM by LC/MS/MS analysis", "in_short": "(§1)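 P. falciparum parasite lysate was incubated with agarose-immobilized inhibitor and washed extensively. Retained proteins were eluted with urea, resolved by SDS-PAGE and identified by LC/MS/MS. In a competition arm, free inhibitor (2.5 mM) was added to the lysate before incubation with the beads under identical conditions.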"}, "[2]": {"tested_on": "Plasmodium falciparum", "experiment": "Binding affinity to Plasmodium falciparum PF14_0517 at 2.5 mM by LC/MS/MS analysis", "in_short": "as §1"}, "[3]": {"tested_on": "Plasmodium falciparum", "experiment": "Binding affinity to Plasmodium falciparum PF13_0238 at 2.5 mM by LC/MS/MS analysis", "in_short": "as §1"}, "[4]": {"tested_on": "Plasmodium falciparum", "experiment": "Binding affinity to Plasmodium falciparum PFI1680w at 2.5 mM by LC/MS/MS analysis", "in_short": "as §1"}, "[5]": {"experiment": "Inhibition of GST-fused Plasmodium falciparum recombinant CDPK1 expressed in Escherichia coli Rosetta 2 assessed as inhibition of [gamma-33P]ATP incorporation into substrate peptide by scintillation counting"}, "[6]": {"tested_on": "Toxoplasma gondii", "experiment": "Antimicrobial activity against Toxoplasma gondii […] infected in african green monkey BSC1 cells assessed as parasite invasion at 12.5 uM after 48 hrs by microscopy relative to control", "format": "functional, BSC-1"}, "[7]": {"tested_on": "Plasmodium falciparum", "experiment": "Antiplasmodial activity against pyrimethamine-resistant Plasmodium falciparum HB3 after 72 hrs by SYBR green assay", "format": "functional, organism-based", "settings": "HB3, 72 h", "in_short": "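Parasites grown in human O+ erythrocytes in RPMI with human serum and albumax. For the assay, serially diluted compounds were added to screening medium (RPMI, 4.16 mg/ml albumax) at 2.5% hematocrit and 0.3% parasitemia, then incubated 72 h in 93% N2/4% CO2/3% O2. DMSO served as baseline and uninfected erythrocytes as background. SYBR Green fluorescence was read at 520 nm to give EC50.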"}, "[8]": {"experiment": "Cytotoxicity against human Hep2 cells after 72 hrs by Cell Titer Glo assay", "format": "cell-based, HEp-2", "settings": "read-out: ED50", "in_short": "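Cells seeded at 250 per well in DMEM with 5% fetal bovine serum. Compound added the next day, followed by 72 h culture to match the parasite proliferation assay. Viability read by Cell Titer Glo luminescence.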"}, "[9]": {"experiment": "Cytotoxicity against human HeLa cells after 72 hrs by Cell Titer Glo assay", "format": "cell-based", "settings": "read-out: ED50", "in_short": "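Cells were seeded at 250 per well in DMEM with 5% FBS in 1,536-well plates, and compound was added the next day. Culture ran 72 h, matching the parasite proliferation assay. Viability was read by Cell Titer Glo luminescence, and EC50 was derived.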"}, "[10]": {"experiment": "Inhibition of GST-fused Plasmodium falciparum recombinant CDPK5 expressed in Escherichia coli Rosetta 2 assessed as inhibition of [gamma-33P]ATP incorporation into substrate peptide by scintillation counting"}, "[11]": {"tested_on": "Plasmodium falciparum", "experiment": "Binding affinity to Plasmodium falciparum PFI0875w at 2.5 mM by LC/MS/MS analysis", "in_short": "as §1"}, "[12]": {"tested_on": "Plasmodium falciparum", "experiment": "Binding affinity to Plasmodium falciparum PF13_0116 at 2.5 mM by LC/MS/MS analysis", "in_short": "as §1"}, "[13]": {"tested_on": "Plasmodium falciparum", "experiment": "Binding affinity to Plasmodium falciparum PF10_0363 at 2.5 mM by LC/MS/MS analysis", "in_short": "as §1"}, "[14]": {"tested_on": "Plasmodium falciparum", "experiment": "Binding affinity to Plasmodium falciparum PF14_0359 at 2.5 mM by LC/MS/MS analysis", "in_short": "as §1"}, "[15]": {"tested_on": "Plasmodium falciparum", "experiment": "Binding affinity to Plasmodium falciparum MAL7P1.228 at 2.5 mM by LC/MS/MS analysis", "in_short": "as §1"}, "[16]": {"tested_on": "Plasmodium falciparum", "experiment": "Binding affinity to Plasmodium falciparum PF14_0393 at 2.5 mM by LC/MS/MS analysis", "in_short": "as §1"}, "[17]": {"tested_on": "Plasmodium falciparum", "experiment": "Binding affinity to Plasmodium falciparum PF11_0037 at 2.5 mM by LC/MS/MS analysis", "in_short": "as §1"}, "[18]": {"tested_on": "Plasmodium falciparum", "experiment": "Binding affinity to Plasmodium falciparum PF10_0268 at 2.5 mM by LC/MS/MS analysis", "in_short": "as §1"}, "[19]": {"tested_on": "Plasmodium falciparum", "experiment": "Binding affinity to Plasmodium falciparum PF14_0186 at 2.5 mM by LC/MS/MS analysis", "in_short": "as §1"}, "[20]": {"tested_on": "Plasmodium falciparum", "experiment": "Binding affinity to Plasmodium falciparum PF14_0541 at 2.5 mM by LC/MS/MS analysis", "in_short": "as §1"}, "[21]": {"tested_on": "Plasmodium falciparum", "experiment": "Binding affinity to Plasmodium falciparum PFC0720w at 2.5 mM by LC/MS/MS analysis", "in_short": "as §1"}, "[22]": {"tested_on": "Plasmodium falciparum", "experiment": "Binding affinity to Plasmodium falciparum PF14_0075 at 2.5 mM by LC/MS/MS analysis", "in_short": "as §1"}, "[23]": {"tested_on": "Plasmodium falciparum", "experiment": "Binding affinity to Plasmodium falciparum PF08_0003 at 2.5 mM by LC/MS/MS analysis", "in_short": "as §1"}, "[24]": {"experiment": "Plasma concentration in BALB/c mouse at 20 mg/kg single oral dose after 24 hrs by LC/MS/MS analysis"}, "[25]": {"tested_on": "Plasmodium falciparum", "experiment": "Antimicrobial activity against Plasmodium falciparum 3D7 schizonts infected in human erythrocytes assessed as effect on parasitemia at 225 to 450 nM after 32 hrs by microscopy"}, "[26]": {"tested_on": "Toxoplasma gondii", "experiment": "Antimicrobial activity against Toxoplasma gondii […] infected in african green monkey BSC1 cells assessed as parasite invasion at 100 uM after 90 mins by microscopy relative to control"}, "[27]": {"tested_on": "Plasmodium falciparum", "experiment": "Antimicrobial activity against Plasmodium falciparum schizonts infected in human erythrocytes assessed as minimal effect on parasite cell cycle at 450 nM treated 36 hrs after release of ring stage by microscopy"}}, "note": "Calls of active or inactive are those of the source. No cut-off for these calls is given here.", "data": [{"smiles": "N[C@H]1CC[C@H](Nc2nc(Nc3ccc(C(=O)N4CCCCC4)cc3)c3ncn(-c4cccc(F)c4)c3n2)CC1", "note": "[PURFALCAMINE]", "values": [{"measurement": "Activity", "setting": "[1]", "value": "inactive"}, {"measurement": "Activity", "setting": "[2]", "value": "inactive"}, {"measurement": "Activity", "setting": "[3]", "value": "inactive"}, {"measurement": "Activity", "setting": "[4]", "value": "inactive"}, {"measurement": "IC50", "setting": "[5]", "value": 0.017, "unit": "µM"}, {"measurement": "Activity", "setting": "[6]", "value": 20, "unit": "%"}, {"measurement": "EC50", "setting": "[7]", "value": 0.178, "unit": "µM"}, {"measurement": "CC50 at 72 h", "setting": "[8]", "value": 7.24, "unit": "µM"}, {"measurement": "CC50 at 72 h", "setting": "[9]", "value": 7.03, "unit": "µM"}, {"measurement": "IC50", "setting": "[10]", "value": "> 3.5", "unit": "µM"}, {"measurement": "Activity", "setting": "[11]", "value": "inactive"}, {"measurement": "Activity", "setting": "[12]", "value": "inactive"}, {"measurement": "Activity", "setting": "[13]", "value": "inactive"}, {"measurement": "Activity", "setting": "[14]", "value": "inactive"}, {"measurement": "Activity", "setting": "[15]", "value": "inactive"}, {"measurement": "Activity", "setting": "[16]", "value": "inactive"}, {"measurement": "Activity", "setting": "[17]", "value": "inactive"}, {"measurement": "Activity", "setting": "[18]", "value": "inactive"}, {"measurement": "Activity", "setting": "[19]", "value": "inactive"}, {"measurement": "Activity", "setting": "[20]", "value": "inactive"}, {"measurement": "Activity", "setting": "[21]", "value": "inactive"}, {"measurement": "Activity", "setting": "[22]", "value": "inactive"}, {"measurement": "Activity", "setting": "[23]", "value": "inactive"}, {"measurement": "concentration at 24 h", "setting": "[24]", "value": 23, "unit": "nM"}, {"measurement": "inhibition", "setting": "[25]", "value": "inactive"}, {"measurement": "Activity", "setting": "[26]", "value": "<=20%"}, {"measurement": "Activity", "setting": "[27]", "value": "Active"}]}]}
